Most compounds without a hit are left out; they make up all but 4.3% or so of the library.
B2AR ag – beta2AR agonists driving receptor internalization, primary screen, cell-based, FAP fluorogen, flow cytometry; Beta-2 adrenergic receptor (Homo sapiens), P07550; Am2.2-beta2AR cells; response, % (no concentration beside the values); 340,000 compounds, 0.43% hits;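 active = response above a set limit, near 3 SD of response in nonfluorescent compounds, cut at about 42% in these data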
Target sequence (P07550 whole entry, looked up): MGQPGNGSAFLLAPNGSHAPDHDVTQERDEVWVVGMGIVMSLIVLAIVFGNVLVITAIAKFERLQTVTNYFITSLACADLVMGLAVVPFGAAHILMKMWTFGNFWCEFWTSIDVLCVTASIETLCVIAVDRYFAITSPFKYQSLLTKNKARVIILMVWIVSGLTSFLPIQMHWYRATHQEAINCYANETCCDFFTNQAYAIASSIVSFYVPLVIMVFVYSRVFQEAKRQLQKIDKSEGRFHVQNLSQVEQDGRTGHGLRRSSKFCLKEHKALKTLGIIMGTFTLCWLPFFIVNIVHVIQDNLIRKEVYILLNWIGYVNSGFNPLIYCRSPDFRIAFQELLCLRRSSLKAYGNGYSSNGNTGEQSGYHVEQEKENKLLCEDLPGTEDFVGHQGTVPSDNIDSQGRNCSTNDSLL
MC4R antag cAMP – MC4R antagonists of cAMP signaling, primary screen, cell-based, TR-FRET, antagonist arm of biased-ligand search | Melanocortin receptor 4 (Homo sapiens), P32245 | 360,000 compounds, 0.48% hits | inhibition, % at 6.5 µM | MC4R-expressing cells, MTII-stimulated cAMP, LANCE TR-FRET;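 active = inhibition above its plate's cutoff, the mean of tested wells on that plate plus 3 SD, cut at about 29% in these data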
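System: U2OS cells stably expressing human melanocortin 4 receptor (MC4R). Reagent: Melanotan II challenge after compound preincubation. Doses: 6.5 µM. Times: 30-min compound, 1-h challenge, 1-h detection, room temperature. Measured by: TR-FRET with Eu-cAMP and labeled anti-cAMP, 671 nm. Replicates: singlicate.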
TAAR1 antagonist – human TAAR1 antagonists, primary screen, Fluo-8 calcium fluorescence, CHO RD-HGA16 cells | Trace amine-associated receptor 1 (Homo sapiens), Q96RJ0 | inhibition, % at 3 µM | antagonist | 360,000 compounds, 1.5% hits;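 active = inhibition above a per-plate cutoff, the mean inhibition of test compounds on that plate plus 3 SD, cut at about 49% in these data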
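Test system: RD-HGA16 CHO cells with stable hTAAR1 and Gα16 / Probe or stimulus: EC80 β-phenethylamine stimulus / Times: seeding 17-24 h prior, 75-min 37 °C, 30-min RT dye loading / Detection: Fluo-8 calcium-sensitive fluorescence / Read-out basis: % inhibition scaled between DMSO and EC80 PEA controls / Repeats: singlicate, one well per test compound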
MC4R barr agon – MC4R agonists recruiting beta-arrestin, primary screen, cell-based, luminescence, agonist arm of biased-ligand search; Melanocortin receptor 4 (Homo sapiens), P32245; U2OS MC4R beta-arrestin complementation; percent of melanotan II response, DMSO zero; activation, % at 8.9 µM; 360,000 compounds, 0.98% hits; AID 540308, 2011;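 active = activation above a per-plate cutoff, the mean activation of sample wells on that plate plus 3 SD, cut at about 8% in these data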
HTR2A ag – mouse Htr2a agonists via beta-arrestin recruitment, primary screen, cell-based, luminescence | 5-hydroxytryptamine receptor 2A (Mus musculus), P35363 | activation, % at 7.6 µM | CHO-K1 mHTR2A beta-arrestin complementation; percent of 30 µM serotonin response | 360,000 compounds, 0.66% hits;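 active = activation above a run cutoff, the mean activation of all tested compounds plus 3 SD, cut at about 14% in these data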
TAAR1 agonist – human TAAR1 agonists, primary screen, Fluo-8 calcium fluorescence, CHO RD-HGA16 cells; Trace amine-associated receptor 1 (Homo sapiens), Q96RJ0; AID 624467, 2012; 360,000 compounds, 0.99% hits; activation, % at 3 µM; vehicle wells 0%, saturating PEA agonist 100%;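 active = activation above the mean activation of all test compounds in the run plus 3 SD, cut at about 38% in these data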
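Assay system: CHO-derived RD-HGA16 cells with stable Gα16 and human TAAR1; timing: 17-24 h seeding, 75 min 37 °C dye, 30 min RT; read-out: % activation from peak over basal fluorescence ratio, DMSO-to-PEA scaled; measured by: kinetic Fluo-8 calcium fluorescence; benchmarks: low control DMSO, high control PEA (EC100); doses: 3 µM single concentration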
Beta2AR ag CP1 – beta2AR agonists via receptor internalization, confirmation, cell-based, FAP fluorogen, flow cytometry, single point, cherry pick 1 | shares compounds with B2AR ag | Am2.2-beta2AR cells, FAP surface receptor; active compounds read low | percent response (surface receptor), % at 10 µM | 1,100 compounds, 25% hits | AID 540358, 2011;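 active = surface receptor percent response at or below 58%, roughly 3 SD from nonfluorescent compounds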
FAP fluor counter – flagged in Am2.2 fluorescence counterscreen for beta-2AR agonists; shares compounds with B2AR ag; Am2.2 cells, FAP fluorogen flow cytometry; active compounds read low; calls only at 10 µM; 1,100 tested, under 10 active; AID 588765;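 active = percent response below a set limit in fluorescence channel 1 and below 50% in channel 8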
Of the large screens only hits and unclear results are named; the others gave an inactive call (follow-up assays come after a bar, where shown).

C=C(C)Cn1c2ccc(NC(=O)NCc3ccc(F)cc3)cc2c(=O)n1C	none (no result: B2AR ag)
COc1cccc(NC(=O)C(c2ccccc2)N2CCCCC2)c1 (configuration not stated)	none | Beta2AR ag CP1 inactive | FAP fluor counter inactive
CCN(c1ccc2c(c1)OCO2)S(=O)(=O)c1cc(Br)cc2c1N(C(C)=O)CC2	B2AR ag 80 | Beta2AR ag CP1 47 | FAP fluor counter inactive
Nc1cc(N)nc(SCc2cc([N+](=O)[O-])cc3c2OCOC3)n1	B2AR ag 55 | Beta2AR ag CP1 10.0 | FAP fluor counter inactive
CC1CCN(c2ccc3c(c2)S(=O)(=O)c2cccc(C(=O)NCc4ccc(F)cc4)c2C3=O)CC1	none
COc1cc(NC(=O)c2ccco2)c(OC)cc1NC(=O)c1cc(OC)c(OC)c(OC)c1	none | Beta2AR ag CP1 inactive | FAP fluor counter inactive
CCCCc1ccc(NC(=O)CSc2nc(=O)n(CCN(CC)CC)c3c2CCCC3)cc1	B2AR ag 43 | Beta2AR ag CP1 inactive | FAP fluor counter inactive
Cc1c(CN2CCC(CO)(Cc3cccc(C(F)(F)F)c3)CC2)c2ccccc2n1C	B2AR ag 45.5 | Beta2AR ag CP1 inactive | FAP fluor counter inactive
COCCNC(=O)c1c(N)n(CCCn2ccnc2)c2nc3ccccc3nc12	B2AR ag 64.9 | Beta2AR ag CP1 inactive | FAP fluor counter inactive
Oc1ccc(NCc2ccccc2OCc2ccccc2)cc1	none | Beta2AR ag CP1 inactive | FAP fluor counter inactive
CCCCCCCCN1C(=O)[C@@H](CC(=O)N2CCCCC2)C[C@@]2(C(=O)OC)C1=C[C@H](C1CCCC1)O[C@@H]2C	none (no result: B2AR ag, MC4R antag cAMP, MC4R barr agon, HTR2A ag)
O=C(c1ccco1)N1CCCC(c2nc3c(nnn3Cc3c(Cl)cccc3Cl)c(=O)[nH]2)C1 (configuration not stated)	B2AR ag 50 | Beta2AR ag CP1 inactive | FAP fluor counter inactive
COC(=O)c1cccc(OCCCN2CCC(C(O)(c3ccccc3)c3ccccc3)CC2)c1	none (no result: B2AR ag, MC4R antag cAMP, MC4R barr agon)
CC(=O)c1cccc(NC(=O)C(OC(=O)c2cccs2)c2ccccc2)c1 (configuration not stated)	none
Oc1ccccc1Nc1nc(NCc2ccco2)c2ccccc2n1	B2AR ag 51 | Beta2AR ag CP1 23 | FAP fluor counter inactive
CCNC(=O)C1(C)CCN(C(=O)c2cc(F)cc(F)c2)C1 (configuration not stated)	none (no result: B2AR ag)
CCOCCc1nnc(NC(=O)C2CC(=O)N(c3ccc(OCC)cc3)C2)s1 (configuration not stated)	none
CSc1ccc(S(=O)(=O)N2CCC(C(=O)NCC3CCCO3)CC2)cc1 (configuration not stated)	B2AR ag 155 | Beta2AR ag CP1 inactive | FAP fluor counter inactive
CCCN(CCC)C(=O)c1ccc2nc(-c3ccc(OC)c(OC)c3)c(-c3ccc(OC)c(OC)c3)nc2c1	B2AR ag 43.0 | Beta2AR ag CP1 inactive | FAP fluor counter inactive
CC(=O)Nc1ccc(S(=O)(=O)NCC2CCN(C(=O)C(=O)c3cc4ccccc4o3)CC2)cc1	none (no result: B2AR ag, MC4R antag cAMP, MC4R barr agon, HTR2A ag)
O=C(CN1C(=O)CCC1=O)Nc1nc(-c2nc3ccccc3s2)cs1	B2AR ag 103 | Beta2AR ag CP1 9.2 | FAP fluor counter inactive
COc1ccccc1NS(=O)(=O)c1ccc(C(=O)N2CCN(c3ccccn3)CC2)cc1	none
Cc1ccnc(NC(=O)c2ccc([N+](=O)[O-])o2)c1	B2AR ag 49.4 | Beta2AR ag CP1 inactive | FAP fluor counter inactive
